ChEMBL document CHEMBL4765386, “Discovery of tertiary amide derivatives incorporating benzothiazole moiety as anti-gastric cancer agents in vitro via inhibiting tubulin polymerization and activating the Hippo signaling pathway” (Eur J Med Chem, 2020)

How the values were obtained:
PC-3 = assay: Antiproliferative activity against human PC-3 cells assessed as reduction in cell viability incubated for 48 hrs by MTT assay; assay type: functional, cell-based; conditions: PC-3, 48 h
Method in brief: (§1)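 MTT assay. 5,000 cells per well in RPMI-1640 with 10% FBS and penicillin/streptomycin at 37 °C, 5% CO2. Compound added 24 h after seeding and left for 48 h. MTT was then added for 4 h at 37 °C, formazan dissolved in DMSO and absorbance read at 490 nm. IC50 calculated from three independent experiments.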

MGC-803 = assay: Antiproliferative activity against human MGC-803 cells assessed as reduction in cell viability incubated for 48 hrs by MTT assay; assay type: functional, cell-based; conditions: MGC-803, 48 h
Method in brief: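 MTT assay. Compound added 24 h after seeding and left for 48 h. MTT was then added for 4 h at 37 °C, formazan dissolved in DMSO and absorbance read at 490 nm. IC50 calculated from three independent experiments.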

HCT-116 = assay: Antiproliferative activity against human HCT-116 cells assessed as reduction in cell viability incubated for 48 hrs by MTT assay; assay type: functional, cell-based; conditions: HCT-116, 48 h; method in brief: as §1
[1] = test system: MGC-803/PTX (Homo sapiens); assay: Cytotoxicity against human MGC-803/PTX cells assessed as reduction in cell viability at 15 nM incubated for 48 hrs by MTT assay relative to control
[2] = Inhibition of tubulin (unknown origin); parameters: species or system Homo sapiens

| IC50 (PC-3) [µM] | IC50 (MGC-803) [µM] | IC50 (HCT-116) [µM] | IC50 [2] [µM] | SMILES | inhibition at 0.015 µM [1] [%] |
| --- | --- | --- | --- | --- | --- |
| > 80 | > 80 | 60.3 | – | COc1cc(N(Cc2ccc(Cl)cc2)C(=O)CSc2nc3ccccc3s2)cc(OC)c1OC | – |
| 11.2 | 0.085 | 0.429 | – | COc1ccc(CN(C(=O)CSc2nc3cc(Cl)ccc3s2)c2cc(OC)c(OC)c(OC)c2)cc1O | – |
| 12.3 | 0.493 | 0.852 | – | COc1ccc(CN(C(=O)CSc2nc3c(C)cccc3s2)c2cc(OC)c(OC)c(OC)c2)cc1O | – |
| > 80 | 34.1 | 33.9 | – | COc1ccc(CN(C(=O)CSc2nc3ccccc3s2)c2cc(OC)c(OC)c(OC)c2)cc1OC | – |
| > 80 | 45.7 | 65.3 | – | COc1cc(CN(C(=O)CSc2nc3ccccc3s2)c2cc(OC)c(OC)c(OC)c2)cc(OC)c1OC | – |
| – | – | – | – | CC(=O)O[C@H]1C(=O)[C@@]2(C)[C@H]([C@H](OC(=O)c3ccccc3)[C@]3(O)C[C@H](OC(=O)[C@H](O)[C@@H](NC(=O)c4ccccc4)c4ccccc4)C(C)=C1C3(C)C)[C@]1(OC(C)=O)CO[C@@H]1C[C@@H]2O [PACLITAXEL] | < 15 |
| 16 | 0.852 | 4.55 | – | COc1ccc(CN(C(=O)CSc2nc3ccccc3s2)c2cc(OC)c(OC)c(OC)c2)cc1Br | – |
| 26.5 | 0.682 | 1.28 | – | COc1ccc(CN(C(=O)CSc2nc3ccccc3s2)c2cc(OC)c(OC)c(OC)c2)cc1[N+](=O)[O-] | – |
| > 80 | 54.2 | > 80 | – | COc1cc(N(Cc2ccc(C)cc2)C(=O)CSc2nc3ccccc3s2)cc(OC)c1OC | – |
| 34.3 | 6.36 | 17.1 | – | COc1ccc(CN(C(=O)CSc2nc3ccccc3s2)c2cc(OC)c(OC)c(OC)c2)cc1C | – |
| 8.21 | 0.372 | 3.38 | – | COc1ccc(CN(C(=O)CSc2nc3cc(Br)ccc3s2)c2cc(OC)c(OC)c(OC)c2)cc1O | – |
| 20.1 | 0.416 | 1.83 | – | COc1ccc(CN(C(=O)CSc2nc3ccccc3s2)c2cc(OC)c(OC)c(OC)c2)cc1F | – |
| – | – | – | 2.26 | COc1cc(N2C(=O)[C@H](c3cccs3)[C@H]2c2cccc(N=[N+]=[N-])c2)cc(OC)c1OC | – |
| 54.1 | 44.3 | 54.5 | – | COc1cc(N(Cc2ccccc2)C(=O)CSc2nc3ccccc3s2)cc(OC)c1OC | – |
| 14.4 | 0.187 | 2.86 | – | COc1ccc(CN(C(=O)CSc2nc3ccccc3s2)c2cc(OC)c(OC)c(OC)c2)cc1N=[N+]=[N-] | – |
| 7.51 | 0.084 | 0.491 | – | COc1ccc(CN(C(=O)CSc2nc3ccccc3s2)c2cc(OC)c(OC)c(OC)c2)cc1N | – |
| > 80 | 48.1 | 63.8 | – | COc1cc(N(Cc2ccc(Br)cc2)C(=O)CSc2nc3ccccc3s2)cc(OC)c1OC | – |
| 4.11 | 0.071 | 0.352 | – | COc1ccc2nc(SCC(=O)N(Cc3ccc(OC)c(O)c3)c3cc(OC)c(OC)c(OC)c3)sc2c1 | – |
| > 80 | 25.2 | > 80 | – | COc1ccc(CN(C(=O)CSc2nc3ccccc3s2)c2cc(OC)c(OC)c(OC)c2)cc1C(F)(F)F | – |
| 8.46 | 0.163 | 0.426 | – | COc1ccc(CN(C(=O)CSc2nc3ccccc3s2)c2cc(OC)c(OC)c(OC)c2)cc1 | – |
| 50.8 | > 80 | 59.8 | – | COc1cc(N(Cc2ccc(F)cc2)C(=O)CSc2nc3ccccc3s2)cc(OC)c1OC | – |

| SMILES | IC50 (PC-3) [µM] | IC50 (MGC-803) [µM] | IC50 (HCT-116) [µM] | IC50 [2] [µM] | inhibition at 0.015 µM [1] [%] |
| --- | --- | --- | --- | --- | --- |
| COc1ccc(/C=C\c2cc(OC)c(OC)c(OC)c2)cc1OP(=O)(O)O [FOSBRETABULIN] | 0.033 | 0.02 | 0.042 | – | – |
| COc1cc2c(c(OC)c1OC)-c1ccc(OC)c(=O)cc1[C@@H](NC(C)=O)CC2 [COLCHICINE] | 0.338 | 0.107 | 0.129 | – | – |
